From ChEMBL document CHEMBL1129660, “Studies on 6-aminoquinolones: synthesis and antibacterial evaluation of 6-amino-8-methylquinolones” (J Med Chem, 1996)
In brackets after ≈: the same amount, converted by molar mass.

Test system: Escherichia coli
Experiment: Antibacterial activity tested against Escherichia coli ATCC 8739
Type: functional
Summary of the method: (§1)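 MICs (µg/mL) determined by conventional agar dilution against a panel of eight Gram-negative and five Gram-positive reference strains.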

In order of falling MIC:
1. Nc1cc2c(=O)c(C(=O)O)cn(C3CC3)c2cc1N1CCNCC1  0.25 µg/mL (≈ 0.761 µM)
2. Cc1c(N2CC(C)CC(C)C2)c(N)cc2c(=O)c(C(=O)O)cn(C3CC3)c12 (stereo not given)  0.125 µg/mL (≈ 0.338 µM)
3. Cc1c(N2CCN(C)CC2)c(N)cc2c(=O)c(C(=O)O)cn(-c3ccc(O)cc3)c12  0.125 µg/mL (≈ 0.306 µM)
4. CC1CN(c2cc3c(cc2N)c(=O)c(C(=O)O)cn3C2CC2)CCS1 (stereo not given)  0.03 µg/mL (≈ 0.0835 µM)
5. Cc1c(N2CCN(C)CC2)c(F)cc2c(=O)c(C(=O)O)cn(C3CC3)c12  0.03 µg/mL (≈ 0.0835 µM)

Test system: Escherichia coli
Experiment: Antibacterial activity tested against Escherichia coli ISF 432
Type: functional
Summary of the method: as §1

In order of rising MIC:
1. CC1CN(c2cc3c(cc2N)c(=O)c(C(=O)O)cn3C2CC2)CCS1 (stereo not given)  0.03 µg/mL (≈ 0.0835 µM)
2. Nc1cc2c(=O)c(C(=O)O)cn(C3CC3)c2cc1N1CCNCC1  0.03 µg/mL (≈ 0.0914 µM)
3. Cc1c(N2CCN(C)CC2)c(F)cc2c(=O)c(C(=O)O)cn(C3CC3)c12  0.03 µg/mL (≈ 0.0835 µM)
4. Cc1c(N2CC(C)CC(C)C2)c(N)cc2c(=O)c(C(=O)O)cn(C3CC3)c12 (stereo not given)  0.03 µg/mL (≈ 0.0812 µM)
5. Cc1c(N2CCN(C)CC2)c(N)cc2c(=O)c(C(=O)O)cn(-c3ccc(O)cc3)c12  0.125 µg/mL (≈ 0.306 µM)

Test system: Enterobacter cloacae
Experiment: Antibacterial activity tested against Enterobacter cloacae OMNFI 174
Type: functional

In order of rising MIC:
1. Cc1c(N2CCN(C)CC2)c(F)cc2c(=O)c(C(=O)O)cn(C3CC3)c12  0.03 µg/mL (≈ 0.0835 µM)
2. Nc1cc2c(=O)c(C(=O)O)cn(C3CC3)c2cc1N1CCNCC1  0.25 µg/mL (≈ 0.761 µM)
3. CC1CN(c2cc3c(cc2N)c(=O)c(C(=O)O)cn3C2CC2)CCS1 (stereo not given)  0.5 µg/mL (≈ 1.39 µM)
4. Cc1c(N2CC(C)CC(C)C2)c(N)cc2c(=O)c(C(=O)O)cn(C3CC3)c12 (stereo not given)  2 µg/mL (≈ 5.41 µM)
5. Cc1c(N2CCN(C)CC2)c(N)cc2c(=O)c(C(=O)O)cn(-c3ccc(O)cc3)c12  8 µg/mL (≈ 19.6 µM)

Test system: Bacteria
Experiment: Geometric mean of antibacterial activity (Gram +ve bacteria) of the compound
Type: functional
Summary of the method: (§2)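 Geometric means calculated from agar-dilution MICs (µg/mL), taken separately across the five Gram-positive and the eight Gram-negative panel strains.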

In order of falling Geometric mean:
1. Nc1cc2c(=O)c(C(=O)O)cn(C3CC3)c2cc1N1CCNCC1  42.224
2. Cc1c(N2CCN(C)CC2)c(N)cc2c(=O)c(C(=O)O)cn(-c3ccc(O)cc3)c12  18.37
3. CC1CN(c2cc3c(cc2N)c(=O)c(C(=O)O)cn3C2CC2)CCS1 (stereo not given)  1.32
4. Cc1c(N2CCN(C)CC2)c(F)cc2c(=O)c(C(=O)O)cn(C3CC3)c12  0.162
5. Cc1c(N2CC(C)CC(C)C2)c(N)cc2c(=O)c(C(=O)O)cn(C3CC3)c12 (stereo not given)  0.079

Test system: not listed separately
Experiment: Geometric mean of antibacterial activity (Gram -ve bacteria) of the compound
Type: functional
Summary of the method: as §2

In order of rising Geometric mean:
1. Cc1c(N2CCN(C)CC2)c(F)cc2c(=O)c(C(=O)O)cn(C3CC3)c12  0.145
2. CC1CN(c2cc3c(cc2N)c(=O)c(C(=O)O)cn3C2CC2)CCS1 (stereo not given)  0.451
3. Cc1c(N2CC(C)CC(C)C2)c(N)cc2c(=O)c(C(=O)O)cn(C3CC3)c12 (stereo not given)  0.641
4. Nc1cc2c(=O)c(C(=O)O)cn(C3CC3)c2cc1N1CCNCC1  0.836
5. Cc1c(N2CCN(C)CC2)c(N)cc2c(=O)c(C(=O)O)cn(-c3ccc(O)cc3)c12  2.378

Test system: Klebsiella pneumoniae
Experiment: Antibacterial activity tested against Klebsiella pneumoniae (Klebsiella pneumoniae) ATCC 10031
Type: functional
Summary of the method: as §1

In order of rising MIC:
1. CC1CN(c2cc3c(cc2N)c(=O)c(C(=O)O)cn3C2CC2)CCS1 (stereo not given)  0.03 µg/mL (≈ 0.0835 µM)
2. Cc1c(N2CCN(C)CC2)c(F)cc2c(=O)c(C(=O)O)cn(C3CC3)c12  0.03 µg/mL (≈ 0.0835 µM)
3. Cc1c(N2CC(C)CC(C)C2)c(N)cc2c(=O)c(C(=O)O)cn(C3CC3)c12 (stereo not given)  0.06 µg/mL (≈ 0.162 µM)
4. Nc1cc2c(=O)c(C(=O)O)cn(C3CC3)c2cc1N1CCNCC1  0.25 µg/mL (≈ 0.761 µM)
5. Cc1c(N2CCN(C)CC2)c(N)cc2c(=O)c(C(=O)O)cn(-c3ccc(O)cc3)c12  0.25 µg/mL (≈ 0.612 µM)

Test system: Proteus vulgaris
Experiment: Antibacterial activity tested against Proteus vulgaris CNUR 5
Type: functional
Summary of the method: as §1

Compared with `CC1CN(c2cc3c(cc2N)c(=O)c(C(=O)O)cn3C2CC2)CCS1` (stereo not given), `Nc1cc2c(=O)c(C(=O)O)cn(C3CC3)c2cc1N1CCNCC1` is 4-fold lower in MIC: 128 µg/mL (≈ 356 µM) for the first, 32 µg/mL (≈ 97.5 µM) for the second.

First: Cc1c(N2CCN(C)CC2)c(F)cc2c(=O)c(C(=O)O)cn(C3CC3)c12
Second: Cc1c(N2CC(C)CC(C)C2)c(N)cc2c(=O)c(C(=O)O)cn(C3CC3)c12 (stereo not given)
The MIC of the first is 8-fold lower: 2 µg/mL (≈ 5.56 µM) for the first, 16 µg/mL (≈ 43.3 µM) for the second.

Compound `Cc1c(N2CCN(C)CC2)c(N)cc2c(=O)c(C(=O)O)cn(-c3ccc(O)cc3)c12` has an MIC of over 128 µg/mL.

Test system: Providencia stuartii
Experiment: Antibacterial activity tested against Providencia stuartii CNUR 5
Type: functional
Summary of the method: as §1

In order of rising MIC:
1. Cc1c(N2CC(C)CC(C)C2)c(N)cc2c(=O)c(C(=O)O)cn(C3CC3)c12 (stereo not given)  0.5 µg/mL (≈ 1.35 µM)
2. CC1CN(c2cc3c(cc2N)c(=O)c(C(=O)O)cn3C2CC2)CCS1 (stereo not given)  1 µg/mL (≈ 2.78 µM)
3. Cc1c(N2CCN(C)CC2)c(F)cc2c(=O)c(C(=O)O)cn(C3CC3)c12  2 µg/mL (≈ 5.56 µM)
4. Cc1c(N2CCN(C)CC2)c(N)cc2c(=O)c(C(=O)O)cn(-c3ccc(O)cc3)c12  8 µg/mL (≈ 19.6 µM)
5. Nc1cc2c(=O)c(C(=O)O)cn(C3CC3)c2cc1N1CCNCC1  32 µg/mL (≈ 97.5 µM)

Test system: Pseudomonas aeruginosa
Experiment: Antibacterial activity tested against P. ae (Pseudomonas aeruginosa) ATCC 9027
Type: functional
Summary of the method: as §1

In order of falling MIC:
1. Cc1c(N2CCN(C)CC2)c(N)cc2c(=O)c(C(=O)O)cn(-c3ccc(O)cc3)c12  8 µg/mL (≈ 19.6 µM)
2. Cc1c(N2CC(C)CC(C)C2)c(N)cc2c(=O)c(C(=O)O)cn(C3CC3)c12 (stereo not given)  4 µg/mL (≈ 10.8 µM)
3. CC1CN(c2cc3c(cc2N)c(=O)c(C(=O)O)cn3C2CC2)CCS1 (stereo not given)  2 µg/mL (≈ 5.56 µM)
4. Nc1cc2c(=O)c(C(=O)O)cn(C3CC3)c2cc1N1CCNCC1  2 µg/mL (≈ 6.09 µM)
5. Cc1c(N2CCN(C)CC2)c(F)cc2c(=O)c(C(=O)O)cn(C3CC3)c12  2 µg/mL (≈ 5.56 µM)

Test system: Shigella
Experiment: Antibacterial activity tested against Shigella enteritidis
Type: functional
Summary of the method: as §1

In order of falling MIC:
1. Cc1c(N2CCN(C)CC2)c(N)cc2c(=O)c(C(=O)O)cn(-c3ccc(O)cc3)c12  4 µg/mL (≈ 9.79 µM)
2. Cc1c(N2CC(C)CC(C)C2)c(N)cc2c(=O)c(C(=O)O)cn(C3CC3)c12 (stereo not given)  2 µg/mL (≈ 5.41 µM)
3. CC1CN(c2cc3c(cc2N)c(=O)c(C(=O)O)cn3C2CC2)CCS1 (stereo not given)  0.5 µg/mL (≈ 1.39 µM)
4. Nc1cc2c(=O)c(C(=O)O)cn(C3CC3)c2cc1N1CCNCC1  0.25 µg/mL (≈ 0.761 µM)
5. Cc1c(N2CCN(C)CC2)c(F)cc2c(=O)c(C(=O)O)cn(C3CC3)c12  0.03 µg/mL (≈ 0.0835 µM)

Test system: Staphylococcus aureus
Experiment: Antibacterial activity against Staphylococcus aureus ATCC 6538
Type: functional
Summary of the method: as §1

In order of falling MIC:
1. Nc1cc2c(=O)c(C(=O)O)cn(C3CC3)c2cc1N1CCNCC1  64 µg/mL (≈ 195 µM)
2. Cc1c(N2CCN(C)CC2)c(N)cc2c(=O)c(C(=O)O)cn(-c3ccc(O)cc3)c12  16 µg/mL (≈ 39.2 µM)
3. CC1CN(c2cc3c(cc2N)c(=O)c(C(=O)O)cn3C2CC2)CCS1 (stereo not given)  0.5 µg/mL (≈ 1.39 µM)
4. Cc1c(N2CCN(C)CC2)c(F)cc2c(=O)c(C(=O)O)cn(C3CC3)c12  0.06 µg/mL (≈ 0.167 µM)
5. Cc1c(N2CC(C)CC(C)C2)c(N)cc2c(=O)c(C(=O)O)cn(C3CC3)c12 (stereo not given)  0.03 µg/mL (≈ 0.0812 µM)

Test system: Staphylococcus aureus
Experiment: Antibacterial activity against Staphylococcus aureus MPR 5
Type: functional
Summary of the method: as §1

In order of rising MIC:
1. Cc1c(N2CCN(C)CC2)c(F)cc2c(=O)c(C(=O)O)cn(C3CC3)c12  0.03 µg/mL (≈ 0.0835 µM)
2. Cc1c(N2CC(C)CC(C)C2)c(N)cc2c(=O)c(C(=O)O)cn(C3CC3)c12 (stereo not given)  0.03 µg/mL (≈ 0.0812 µM)
3. CC1CN(c2cc3c(cc2N)c(=O)c(C(=O)O)cn3C2CC2)CCS1 (stereo not given)  0.5 µg/mL (≈ 1.39 µM)
4. Cc1c(N2CCN(C)CC2)c(N)cc2c(=O)c(C(=O)O)cn(-c3ccc(O)cc3)c12  16 µg/mL (≈ 39.2 µM)
5. Nc1cc2c(=O)c(C(=O)O)cn(C3CC3)c2cc1N1CCNCC1  64 µg/mL (≈ 195 µM)

Test system: Enterococcus faecalis
Experiment: Antibacterial activity tested against Streptococcus faecalis LEP Br
Type: functional
Summary of the method: as §1

In order of falling MIC:
1. Nc1cc2c(=O)c(C(=O)O)cn(C3CC3)c2cc1N1CCNCC1  128 µg/mL (≈ 390 µM)
2. Cc1c(N2CCN(C)CC2)c(N)cc2c(=O)c(C(=O)O)cn(-c3ccc(O)cc3)c12  64 µg/mL (≈ 157 µM)
3. CC1CN(c2cc3c(cc2N)c(=O)c(C(=O)O)cn3C2CC2)CCS1 (stereo not given)  8 µg/mL (≈ 22.3 µM)
4. Cc1c(N2CCN(C)CC2)c(F)cc2c(=O)c(C(=O)O)cn(C3CC3)c12  1 µg/mL (≈ 2.78 µM)
5. Cc1c(N2CC(C)CC(C)C2)c(N)cc2c(=O)c(C(=O)O)cn(C3CC3)c12 (stereo not given)  1 µg/mL (≈ 2.71 µM)

Test system: Staphylococcus epidermidis
Experiment: Antibacterial activity tested against Staphylococcus epidermidis CPHL A2
Type: functional
Summary of the method: as §1

In order of falling MIC:
1. Nc1cc2c(=O)c(C(=O)O)cn(C3CC3)c2cc1N1CCNCC1  16 µg/mL (≈ 48.7 µM)
2. Cc1c(N2CCN(C)CC2)c(N)cc2c(=O)c(C(=O)O)cn(-c3ccc(O)cc3)c12  8 µg/mL (≈ 19.6 µM)
3. CC1CN(c2cc3c(cc2N)c(=O)c(C(=O)O)cn3C2CC2)CCS1 (stereo not given)  1 µg/mL (≈ 2.78 µM)
4. Cc1c(N2CCN(C)CC2)c(F)cc2c(=O)c(C(=O)O)cn(C3CC3)c12  0.25 µg/mL (≈ 0.696 µM)
5. Cc1c(N2CC(C)CC(C)C2)c(N)cc2c(=O)c(C(=O)O)cn(C3CC3)c12 (stereo not given)  0.06 µg/mL (≈ 0.162 µM)

Test system: Staphylococcus epidermidis
Experiment: Antibacterial activity tested against Staphylococcus epidermidis HCF Berset C
Type: functional
Summary of the method: as §1

In order of falling MIC:
1. Nc1cc2c(=O)c(C(=O)O)cn(C3CC3)c2cc1N1CCNCC1  16 µg/mL (≈ 48.7 µM)
2. Cc1c(N2CCN(C)CC2)c(N)cc2c(=O)c(C(=O)O)cn(-c3ccc(O)cc3)c12  16 µg/mL (≈ 39.2 µM)
3. CC1CN(c2cc3c(cc2N)c(=O)c(C(=O)O)cn3C2CC2)CCS1 (stereo not given)  2 µg/mL (≈ 5.56 µM)
4. Cc1c(N2CCN(C)CC2)c(F)cc2c(=O)c(C(=O)O)cn(C3CC3)c12  0.25 µg/mL (≈ 0.696 µM)
5. Cc1c(N2CC(C)CC(C)C2)c(N)cc2c(=O)c(C(=O)O)cn(C3CC3)c12 (stereo not given)  0.06 µg/mL (≈ 0.162 µM)
